aSyn UTR inh – MLPCN primary screen, SNCA 5' untranslated region; alpha-synuclein 5'UTR reporter, inhibitor activity; inhibition, % (tested at 7.5 µM); actives 0.82% (n = 300,000); AID 1813; in the data active means inhibition above about 60%; inconclusive means no clear call, values can overlap the other calls;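 further: H4 neuroglioblastoma cells stably carrying SNCA 5'UTR luciferase fusion; 0% = DMSO wells and 100% = positive control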
APP transl inh – APP translation inhibition. inhibition, % at 2 µM. actives 0.82% (n = 190,000). SH-SY5Y APP 5'UTR-luciferase reporter, luminescence;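 active means inhibition above a set limit, derived from the sample mean plus 3 SD, cut at about 45% in these data; inconclusive means one replicate passes the limit while the other fails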
Jurkat NFkB inh – lowers PMA/ionomycin-induced NF-kB signal in Jurkat cells; PMA/ionomycin-induced NF-kB luciferase reporter, luminescence; inhibition, % at 4 µM; actives 0.53% (n = 330,000); in the data active means inhibition above about 50%
TAG inh – reduces triacylglycerol accumulation in H9c2 cells. Nile Red lipid (TAG) fluorescence; cells loaded with 200 µM oleic acid. inhibition, % at 12.5 µM. actives 0.66% (n = 230,000);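 active means pattern-corrected inhibition of lipid staining of at least 50% with the nuclear-stain viability signal not falling by more than 50%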;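 further: 0% = DMSO wells and 100% = triacsin C control wells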
697 NFkB inh – inhibitors of the PMA/ionomycin-induced NF-kB reporter in 697 B cells | 697 B-cell NF-kB luciferase reporter, 16 h | inhibition, % at 4 µM | actives 0.33% (n = 330,000) | AID 435022; in the data active means inhibition above about 35%
Lipid droplet – hepatic lipid droplet formation modulation; inhibition, % at 6.5 µM; AML12 mouse hepatocytes, oleate lipid droplets, BODIPY imaging; actives 0.4% (n = 240,000); AID 1656;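 active means lipid droplet intensity inhibited by at least 50%, with more than 500 cells counted; inconclusive means wells with under 300 cells, treated as cytotoxic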
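Test system: AML12 mouse liver cells; schedule: overnight exposure; technique: high-content imaging of BODIPY-stained droplets and DAPI nuclei; read-out: % inhibition of corrected integrated BODIPY droplet signal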
Hep lipid conf – hepatic lipid droplet formation inhibition, confirmed; shares compounds with Lipid droplet; inhibition, % at 5.2 µM; actives 65% (n = 870); AID 463183; AML12 mouse hepatocytes, BODIPY lipid droplet imaging; droplets induced with 100 µM oleic acid;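 active means inhibition of lipid droplet metric at least 50%, with more than 300 cells in each of four replicates; inconclusive means wells under 300 cells, flagged as toxic or low count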;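 further: plate controls were DMSO with oleic acid for no effect and 5 µM Triacsin-C for full effect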
AML12 tox img – AML12 hepatocyte cytotoxicity (counter-screen); actives 3% (n = 870); AML12 mouse hepatocytes, DAPI nuclear morphology cytotoxicity imaging; active compounds read high; cells fed 100 µM oleate overnight; z-score at 5 µM; AID 463200; shares compounds with Lipid droplet; in the data active means z-score above about 6.3;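 further: compound exposure lasted overnight at 37 °C before fixation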
AML12 tox ATP – AML12 hepatocyte cytotoxicity, confirmed; shares compounds with Lipid droplet; cytotoxicity, % at 50 µM; 530 tested, under 10 active; AML12 mouse hepatocyte viability, ATP luminescence; cells loaded with 100 µM oleic acid;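 active means cytotoxicity above 50% in each of four replicates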;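 further: compound exposure lasted overnight at 37 °C before the ATP read; 0% = DMSO-treated cells and 100% = wells with no cells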
Jurkat NFkB conf – inhibitors of the PMA/ionomycin-induced NF-kB reporter in Jurkat cells, retest. inhibition, % at 4 µM. Jurkat NF-kB luciferase, 16 h. shares compounds with Jurkat NFkB inh. actives 27% (n = 2,700);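 active means inhibition reaching about 45% at 4 µM in either replicate, limit read from the data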;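 further: plate controls were PMA/ionomycin stimulated DMSO wells for no effect and unstimulated DMSO wells for full effect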
697 NFkB conf – lowers PMA/ionomycin-induced NF-kB signal in 697 B cells. shares compounds with 697 NFkB inh. 697 B-cell NF-kB luciferase, 16 h. inhibition, % at 4 µM. actives 35% (n = 2,000). AID 449746; in the data active means inhibition mostly above about 28%, no sharp cut-off; inactive means mostly below about 22%
H9c2 TAG conf – triacylglycerol accumulation inhibition, confirmation. shares compounds with TAG inh. H9c2 lipid accumulation, Nile Red fluorescence; cells loaded with 200 µM oleic acid. inhibition, % at 12.5 µM. actives 71% (n = 990). AID 651629;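 active means mean inhibition across replicates of 40% or more; inactive means mean inhibition below 40%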;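 further: plate controls were DMSO only wells for no effect and Triacsin C treated wells for full effect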
* hit, by the source's call; i = inactive; ? = inconclusive; · = no result shown. In the library only some 1.9% were active in any assay of this set; here they are far more common.

SMILES	aSyn UTR inh	APP transl inh	Jurkat NFkB inh	TAG inh	697 NFkB inh	Lipid droplet	Hep lipid conf	AML12 tox img	AML12 tox ATP	H9c2 TAG conf	others
COc1ccc(OC)c(CCNC(=O)C(C)n2nc(C)c3c(C)n(-c4ccc(C)cc4)nc3c2=O)c1 (stereo unspecified)	18.2	·	48.7	·	40.0*	60.3*	99.3*	-0.0521	22.5	·	697 NFkB conf=86.6*
Cc1cc(C(=O)N/N=C/C=C/c2ccccc2)n[nH]1	-33.4	·	-10.1	5.7	-7.1	3.7	·	·	·	·
C#CC(=O)N(c1ccc(OC)c(OC)c1)C(C(=O)NC1CCCC1)c1cccs1 (stereo unspecified)	36.4	17.2	100.0*	·	100.6*	109.5*	?	34.8*	·	·	Jurkat NFkB conf=85.2*;697 NFkB conf=101.8*
N#CC(C#N)=c1ccc2c(c1)N1C(c3ccccc3)=CC(c3ccccc3)C3CCCCC31N=2 (stereo unspecified)	-2.9	·	7.6	88.6*	2.7	65.0*	50.3	-1.08	·	119.5*
Cc1ccc(C(=O)CC2(O)C(=O)N(CCc3ccccc3)c3ccc(Br)cc32)o1 (stereo unspecified)	-4.7	-14.0	5.3	51.0*	15.1	53.4*	82.8*	-0.621	4.3	23.5
O=Nc1c(-c2c(O)[nH]c3cc(Br)ccc23)[nH]c2ccccc12	76.6*	·	39.1	83.6*	-321.3	75.1*	111.8*	2.53	67.4*	·	697 NFkB conf=-348.8
CCOc1ccccc1NC(=O)C1CCN(C(=O)NCc2ccccc2)CC1	21.5	-9.5	-5.8	63.0*	-5.0	130.4*	109.8*	-0.396	5.6	47.0*
Cc1nc(Nc2ccc(O)cc2)c2c3c(sc2n1)CCCC3	-3.1	·	11.4	19.7	15.6	60.3*	75.2*	-0.144	·	·
O=C(CNC(=O)c1ccc(Cl)cc1)NNc1c(F)c(F)cc(F)c1F	·	·	-3.4	-4.6	11.5	·	·	·	·	·
COc1ccc(C(=O)Nc2ccc3ccccc3c2)c(OC)c1	-28.2	·	-181.1	-7.9	-280.1	-16.3	·	·	·	·	Jurkat NFkB conf=-123.2;697 NFkB conf=-383.4
CCOc1ccc(CCNC(=O)Cn2c(-c3nonc3N)nc3ccccc32)cc1OCC	·	16.6	13.5	56.6*	-1.5	75.2*	100.8*	0.986	25.1	35.9
CCOc1ccc(CCNC(=O)CCc2nc(-c3ccc(OC)cc3)no2)cc1OCC	9.0	2.2	8.5	52.3*	5.5	69.3*	108.0*	-0.275	10.8	38.8
O=C(O)CSCC(=O)Nc1ccccc1SCCS(=O)(=O)c1ccc(Cl)cc1	-3.2	·	·	·	·	3.9	·	·	·	·
CCc1cc2cc(C(=O)Nc3ccccc3F)sc2s1	-134.0	-162.8	-218.0	·	2.3	1.7	·	·	·	·	Jurkat NFkB conf=-103.5
CCOc1cc(/C=N\Nc2nc(Nc3ccccc3)nc(N3CCOCC3)n2)ccc1OC(=O)c1ccco1	-90.9	-1.7	-62.1	128.5	59.0*	132.0*	108.8*	20.5*	·	·	697 NFkB conf=46.1*
O=[N+]([O-])c1ccc(NN=Cc2cccc3ccccc23)nc1	·	·	·	17.4	·	·	·	·	·	·
Cc1ccsc1C(=O)N/N=C/c1ccc2c(c1)OCO2	-98.9	-158.1	-153.7	·	-196.4	-19.2	·	·	·	·	Jurkat NFkB conf=-70.5
OCCCNc1cc(-c2ccnc(Nc3cccc(Cl)c3)n2)ccn1	109.7*	·	98.6*	89.6*	85.3*	77.4*	90.0*	27.4*	·	·	Jurkat NFkB conf=99.9*;697 NFkB conf=90.8*
O=c1ccc(Cl)nn1-c1ccccc1	2.2	·	-3.3	-2.5	10.1	·	·	·	·	·
O=C(Nc1ccc(Cl)c(Cl)c1)c1ccc2c(c1)OCO2	-133.4	·	-204.6	·	-369.8	-4.2	·	·	·	·	Jurkat NFkB conf=-173.5;697 NFkB conf=-319.6
Cc1cc(C)n2nc(CC(=O)NCc3ccccc3Cl)nc2n1	13.9	-3.4	-5.5	·	-29.3	6.0	·	·	·	·
Cc1csc(NC(=O)c2oc3ccccc3c2C)n1	-67.6	·	-194.7	-7.3	-192.8	·	·	·	·	·	Jurkat NFkB conf=-90.8
CCOc1ccc(CCNC(=O)CN2CCN(Cc3ccccc3C)C2=O)cc1OCC	15.9	-28.7	8.2	59.5*	5.0	82.6*	107.2*	-0.0591	12.4	53.9*
Cc1nn(-c2nc3ccccc3s2)c(C)c1Oc1ccccc1O	-77.0	-184.4	-193.5	·	i	-7.9	·	·	·	·	Jurkat NFkB conf=-142.1;697 NFkB conf=i
CCN=c1scc(-c2ccccc2)n1/N=C/c1ccccn1	26.2	-165.7	-198.7	22.9	i	-17.3	·	·	·	·	Jurkat NFkB conf=-116.4;697 NFkB conf=i
SMILES	aSyn UTR inh	APP transl inh	Jurkat NFkB inh	TAG inh	697 NFkB inh	Lipid droplet	Hep lipid conf	AML12 tox img	AML12 tox ATP	H9c2 TAG conf	others
Cc1cc(C(=O)CN2C(=O)c3ccccc3S2(=O)=O)c(C)n1-c1ccccc1	120.1*	35.0	65.9*	-6.3	-33.6	64.7*	24.1	-0.277	·	·	Jurkat NFkB conf=-0.9
O=C(CCNC(=O)C1CCN(S(=O)(=O)c2ccc(F)cc2)CC1)NCc1ccccc1Cl	10.6	·	7.0	·	0.1	50.6*	21.8	-0.597	·	·
CC1(C(=O)NS(=O)(=O)c2ccccc2C(F)(F)F)CCN1C(=O)CCc1cccs1 (stereo unspecified)	·	·	·	15.9	·	·	·	·	·	·
CCCn1nnnc1NCc1ccccc1C	-0.6	·	2.0	-4.3	6.1	-3.1	·	·	·	·
O=C(Nc1nc2ccccc2[nH]1)c1ccc(OC(F)F)cc1	-2.9	·	-164.9	·	-324.8	7.6	·	·	·	·	Jurkat NFkB conf=-94.3;697 NFkB conf=-397.1
N#C/C(=N\Nc1ccc(Cl)cc1)C(=N)N1CCCCCC1	-133.4	-236.4	-214.9	-2.3	-208.7	14.5	·	·	·	·	Jurkat NFkB conf=-92.4
CCOc1ccc2nc(-c3ccccc3)nc(SCC(=O)Nc3ncc(C)s3)c2c1	10.3	3.9	7.2	82.9*	11.4	100.7*	106.8*	0.115	6.8	81.1*
COc1ccccc1/C=C/C(=O)NCC(=O)N/N=C/c1cc(Br)ccc1OC	16.5	8.2	-21.7	53.6*	13.1	72.8*	105.9*	-1.08	17.9	39.8
COCCCn1c(SCC(=O)Nc2ccc(NC(=O)c3ccco3)c(OC)c2)nc2ccccc2c1=O	-18.4	10.9	16.5	62.0*	5.2	103.6*	103.6*	-0.467	7.2	37.8

Source: PubChem BioAssay (several laboratories)
